From ChEMBL document CHEMBL1148389 (J Med Chem, 2004)
In brackets after ≈: the same amount, converted by molar mass. Several values for one entry are separate records, joined by “and”; a condition that tells them apart may be missing. Equal values may be shown once.

Assays:
Escherichia coli = test: Minimum inhibitory concentration against Escherichia coli was determined; type: functional
Method in brief: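 Broth microdilution against E. coli BL21(DE3) pLysS in cation-adjusted Mueller–Hinton broth. Stocks in 1 M KOH, diluted via 50 mM Na2CO3 pH 8.5; final 0.01–64 μg/mL.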

[1] = molecular target: Enoyl-[acyl-carrier-protein] reductase [NADH] FabI (Escherichia coli) (UniProt P0AEK4); test: In vitro inhibitory activity against wild-type enoyl-[acyl-carrier-protein] reductase (FabI) of Escherichia coli expressed as K1
Enoyl-[acyl-carrier-protein] reductase [NADH] FabI (Escherichia coli), sequence (P0AEK4 whole entry, looked up): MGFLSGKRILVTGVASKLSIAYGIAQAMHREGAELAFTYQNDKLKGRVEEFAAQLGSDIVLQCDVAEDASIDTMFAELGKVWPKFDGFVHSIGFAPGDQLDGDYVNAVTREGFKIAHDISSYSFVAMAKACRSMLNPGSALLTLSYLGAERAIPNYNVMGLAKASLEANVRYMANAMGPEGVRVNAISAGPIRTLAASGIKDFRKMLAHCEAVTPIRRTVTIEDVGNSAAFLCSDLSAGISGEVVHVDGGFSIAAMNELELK

[2] = molecular target: Enoyl-[acyl-carrier-protein] reductase [NADH] FabI (Escherichia coli) (UniProt P0AEK4); test: In vitro inhibitory activity against wild-type enoyl-[acyl-carrier-protein] reductase (FabI) of Escherichia coli expressed as K2
[3] = Ionisation constant for the compound; type: physicochemical
Method in brief: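 pKa measured by UV–vis absorbance of the conjugate base in buffers from pH 6.8 to 10.8; DMSO stocks diluted to 0.4–0.5% DMSO. Fraction of A− plotted against pH to obtain pKa.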

SMILES	MIC (Escherichia coli) [µg/mL]	K1 [1] [µM]	K2 [2]	pKa ([3]; read-out: pKa)	pKa [3]
Oc1cc(F)ccc1Oc1ccccc1	0.6 (≈ 2.94 µM)		0.042 µM and 0.24 µM	8.12	
Oc1ccccc1Oc1ccccc1	3.7 (≈ 19.9 µM)	0.5	0.4 µM	9.12	
Oc1cc(Cl)ccc1Oc1ccc(Cl)cc1Cl [TRICLOSAN]	0.3 (≈ 1.04 µM)			7.8	8.4

The next lines start with results.

MIC (Escherichia coli) [µg/mL]	K1 [1] [µM]	K2 [2]	pKa ([3]; read-out: pKa)	SMILES	pKa [3]
> 40	53	30 µM		Oc1ccccc1Cc1ccccc1O	
1 (≈ 4.99 µM)		0.0072 µM and 0.0097 µM	9.15	Cc1ccc(Oc2ccccc2)c(O)c1	
0.07 (≈ 0.317 µM)	1.1e-06		8.13	Oc1cc(Cl)ccc1Oc1ccccc1	
